# Assay results published in paper PMC2839030 (Chemical research in toxicology, 2010).
# Like-named read-outs stand apart in the source and are kept apart here.
# Experiments:
# Type in all cases: biochemical
# human CYP1A2 = target: T1, human CYP1A2 (Homo sapiens, UniProt P05177); assay: 7-Methoxyresorufin O-demethylation; settings: for Type of inhibition of P450 1A2: pre-incubation assays in the presence and absence of NADPH
# T1 sequence (P05177 2-516 limits assumed): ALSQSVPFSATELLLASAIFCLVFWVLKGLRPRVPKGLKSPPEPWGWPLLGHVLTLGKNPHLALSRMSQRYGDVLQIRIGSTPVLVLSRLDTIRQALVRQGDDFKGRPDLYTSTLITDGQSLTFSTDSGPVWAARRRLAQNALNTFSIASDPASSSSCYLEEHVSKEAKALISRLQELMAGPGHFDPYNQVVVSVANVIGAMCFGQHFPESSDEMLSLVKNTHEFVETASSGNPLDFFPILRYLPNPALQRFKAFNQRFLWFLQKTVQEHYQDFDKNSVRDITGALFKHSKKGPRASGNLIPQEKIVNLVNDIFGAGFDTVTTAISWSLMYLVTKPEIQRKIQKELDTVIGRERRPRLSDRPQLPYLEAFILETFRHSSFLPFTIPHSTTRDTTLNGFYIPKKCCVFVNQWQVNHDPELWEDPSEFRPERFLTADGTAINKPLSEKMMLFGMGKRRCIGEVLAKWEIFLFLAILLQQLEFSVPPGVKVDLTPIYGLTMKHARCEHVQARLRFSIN
# human CYP2A6 = target: T2, human CYP2A6 (Homo sapiens, UniProt P11509); assay: Coumarin 7-hydroxylation assay in supersomes
# T2 sequence (P11509 1-494): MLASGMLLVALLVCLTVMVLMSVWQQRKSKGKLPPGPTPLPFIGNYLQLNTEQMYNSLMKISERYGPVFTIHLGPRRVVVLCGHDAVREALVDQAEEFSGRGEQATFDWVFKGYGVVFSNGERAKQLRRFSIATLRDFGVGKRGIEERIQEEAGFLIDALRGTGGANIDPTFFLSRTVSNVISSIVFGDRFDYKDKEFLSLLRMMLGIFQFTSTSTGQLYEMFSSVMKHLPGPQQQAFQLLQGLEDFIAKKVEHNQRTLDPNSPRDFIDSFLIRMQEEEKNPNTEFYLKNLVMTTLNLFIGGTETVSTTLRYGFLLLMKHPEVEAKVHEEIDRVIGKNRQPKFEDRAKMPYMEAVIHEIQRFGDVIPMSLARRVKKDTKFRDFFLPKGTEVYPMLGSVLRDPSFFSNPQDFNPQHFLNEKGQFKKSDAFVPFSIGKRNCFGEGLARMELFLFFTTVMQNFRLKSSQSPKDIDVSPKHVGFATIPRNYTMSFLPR
# rat CYP2B1 = target: T3, rat CYP2B1 (Rattus norvegicus, UniProt P00176); assay: 7-Pentoxyresorufin O-depentylation
# T3 sequence (P00176 1-491): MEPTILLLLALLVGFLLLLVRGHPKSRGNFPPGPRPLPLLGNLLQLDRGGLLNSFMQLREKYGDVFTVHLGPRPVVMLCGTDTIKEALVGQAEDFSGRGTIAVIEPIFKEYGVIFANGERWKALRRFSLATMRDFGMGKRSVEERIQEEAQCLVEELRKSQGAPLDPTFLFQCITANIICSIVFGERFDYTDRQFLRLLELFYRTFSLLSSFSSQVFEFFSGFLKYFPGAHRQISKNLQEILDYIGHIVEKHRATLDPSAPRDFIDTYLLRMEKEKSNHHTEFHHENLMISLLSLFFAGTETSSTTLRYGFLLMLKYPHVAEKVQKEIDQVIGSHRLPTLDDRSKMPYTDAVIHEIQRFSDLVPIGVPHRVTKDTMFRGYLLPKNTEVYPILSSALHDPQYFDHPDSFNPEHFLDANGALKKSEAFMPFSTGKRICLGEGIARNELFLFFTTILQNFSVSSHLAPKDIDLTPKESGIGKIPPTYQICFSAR
# Outline: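 Rat CYP2B1 supersomes (with P450 reductase and cytochrome b5) in 0.1 M potassium phosphate pH 7.6 with MgCl2, pentoxyresorufin (1.0 mM stock in DMSO) and test compound in DMSO at several concentrations, with a DMSO-only control. Reaction started with NADPH-regenerating system at 37°C; resorufin fluorescence read over time (ex 530/em 585 nm). Rates from second-order curve fits; IC50 from Dixon plot x-intercept.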
# CYP1A1 = target: T4, CYP1A1 (Homo sapiens, UniProt P04798); assay: 7-Ethoxyresorufin O-deethylation; settings: for Type of inhibition of P450 1A1: pre-incubation assays in the presence and absence of NADPH
# T4 sequence (P04798 1-512): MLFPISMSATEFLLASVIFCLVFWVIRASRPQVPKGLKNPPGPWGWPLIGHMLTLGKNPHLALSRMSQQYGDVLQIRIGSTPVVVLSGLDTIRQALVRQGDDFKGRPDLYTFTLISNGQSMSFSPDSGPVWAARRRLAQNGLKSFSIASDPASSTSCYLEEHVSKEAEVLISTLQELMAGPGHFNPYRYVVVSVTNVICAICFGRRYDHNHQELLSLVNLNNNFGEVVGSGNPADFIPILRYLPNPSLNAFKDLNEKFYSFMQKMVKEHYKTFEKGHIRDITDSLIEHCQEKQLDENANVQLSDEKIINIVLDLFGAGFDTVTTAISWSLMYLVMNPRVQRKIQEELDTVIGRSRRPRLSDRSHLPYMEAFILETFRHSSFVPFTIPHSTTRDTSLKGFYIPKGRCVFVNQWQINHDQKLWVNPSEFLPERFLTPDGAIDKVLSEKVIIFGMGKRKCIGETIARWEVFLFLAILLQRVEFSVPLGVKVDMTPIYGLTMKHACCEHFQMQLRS
# Outline: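 Human CYP1A1 supersomes with P450 reductase in 0.1 M phosphate pH 7.6 plus MgCl2, ethoxyresorufin (1.0 mM DMSO stock) and test compound in DMSO at varied concentrations. NADPH-regenerating system starts reaction, 37°C. Product fluorescence ex 530/em 585 nm. Quadratic fit of progress curves, b term as rate. IC50 from Dixon plot x-intercept. Mechanism: 5-min 37°C pre-incubation ± NADPH before substrate.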
SMILES,IC50 (human CYP1A2),Type of inhibition of P450 1A2 (human CYP1A2),IC50 (human CYP2A6),IC50 (rat CYP2B1),IC50 (CYP1A1),Type of inhibition of P450 1A1 (CYP1A1),"IC50 (CYP1A1; human, pH 7.6, probe 7-ethoxyresorufin)"
"CC#Cc1ccc2c(ccc3ccccc32)c1 [Compound 2-MEPhen, 2-(1-propynyl)phenanthrene]",600 nM,mechanism-based inhibitors,> 10000 nM,> 10000 nM,160 nM,mechanism-based inhibitors,–
"C#Cc1ccc2ccc3cccc4ccc1c2c34 [Compound 1-EP, 1-ethynylpyrene]",320 nM,mechanism-based inhibitors,> 10000 nM,40 nM,180 nM,mechanism-based inhibitors,–
"C#Cc1ccc2c(ccc3ccccc32)c1 [Compound 2-Ephen, 2-ethynylphenanthrene]",340 nM,mechanism-based inhibitors,> 10000 nM,170 nM,610 nM,mechanism-based inhibitors,–
"CC#Cc1cc2cccc3ccc4cccc1c4c32 [Compound 4-MEP, 4-(1-propynyl)pyrene]",–,–,> 10000 nM,2260 nM,370 nM,mechanism-based inhibitors,–
"CC#Cc1cc2ccccc2c2ccccc12 [Compound 9-MEPhen, 9-(1-propynyl)phenanthrene]",–,mechanism-based inhibitors,> 10000 nM,> 10000 nM,2630 nM,mechanism-based inhibitors,2260 nM
"CCC#Cc1ccc2ccc3cccc4ccc1c2c34 [Compound 1-EEP, 1-(1-butynyl)pyrene]",430 nM,mechanism-based inhibitors,> 10000 nM,> 10000 nM,720 nM,mechanism-based inhibitors,–
"C#Cc1ccc2ccc3ccccc3c2c1 [Compound 3-Ephen, 3-ethynylphenanthrene]",280 nM,mechanism-based inhibitors,> 10000 nM,480 nM,1030 nM,mechanism-based inhibitors,–
"CC#Cc1ccc2ccc3cccc4ccc1c2c34 [Compound 1-MEP, 1-(1-propynyl)pyrene]",60 nM,mechanism-based inhibitors,> 10000 nM,830 nM,20 nM,mechanism-based inhibitors,–
"C#Cc1cc2ccccc2c2ccccc12 [Compound 9-Ephen, 9-ethynylphenanthrene]",–,mechanism-based inhibitors,> 10000 nM,70 nM,620 nM,mechanism-based inhibitors,–
